Columns and labels:
[1] = target: Glutamate dehydrogenase 1, mitochondrial (Bos taurus, UniProt P00366); assay: Inhibition constant against mammalian glutamate dehydrogenase (GDH)
How it was run: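 Bovine liver GDH in 0.1 M sodium phosphate, pH 7.0, with 10 μM EDTA. NAD is the variable substrate. Rates are followed as the increase in A340 from NADH formation (ε 6.22 mM-1 cm-1). Ki is taken from Lineweaver-Burk plots by linear regression. At least duplicate runs.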

[2] = Apparent inhibition constant against mammalian malate dehydrogenase (MDH)
How it was run: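 LDH and MDH: 0.05 M Tris-HCl, pH 9.0. NAD is the variable substrate. Rates come from the rise in A340 as NADH forms (ε 6.22 mM-1 cm-1). Ki is estimated from Lineweaver-Burk plots by linear regression of slope and intercept. Assays run at least in duplicate.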

Chain of Glutamate dehydrogenase 1, mitochondrial (P00366 whole entry): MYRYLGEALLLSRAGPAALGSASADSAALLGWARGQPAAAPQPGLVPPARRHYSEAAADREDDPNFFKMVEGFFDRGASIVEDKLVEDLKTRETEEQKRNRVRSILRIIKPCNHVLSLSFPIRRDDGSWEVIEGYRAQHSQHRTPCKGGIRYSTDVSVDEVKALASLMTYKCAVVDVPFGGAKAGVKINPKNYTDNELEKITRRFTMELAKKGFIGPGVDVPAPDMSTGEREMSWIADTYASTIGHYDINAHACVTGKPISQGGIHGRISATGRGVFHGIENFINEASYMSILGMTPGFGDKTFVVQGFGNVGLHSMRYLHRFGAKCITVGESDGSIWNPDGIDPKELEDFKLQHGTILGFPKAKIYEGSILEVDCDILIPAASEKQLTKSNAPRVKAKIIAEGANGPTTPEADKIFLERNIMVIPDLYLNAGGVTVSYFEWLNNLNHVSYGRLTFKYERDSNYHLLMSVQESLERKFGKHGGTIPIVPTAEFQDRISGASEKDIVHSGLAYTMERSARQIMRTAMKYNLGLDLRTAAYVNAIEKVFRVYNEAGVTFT

SMILES | Ki [1] | Ki [2]
NC(=O)C1=CN(C2OC(COP(=O)(O)OP(=O)(O)OC[C@H]3O[C@@H](n4cnc5c(N)ncnc54)[C@H](O)[C@@H]3O)[C@H](O)[C@@H]2O)C=CC1 (stereo partly drawn) | 3.4 µM | –
NC(=O)c1cncc([C@@H]2O[C@H](COP(=O)(O)OP(=O)(O)OC[C@H]3O[C@@H](n4cnc5c(N)ncnc54)[C@H](O)[C@@H]3O)[C@@H](O)[C@H]2O)c1 | – | 410 µM
NC(=O)c1cccc([C@@H]2O[C@H](COP(=O)(O)OP(=O)(O)OC[C@H]3O[C@@H](n4cnc5c(N)ncnc54)[C@H](O)[C@@H]3O)[C@@H](O)[C@H]2O)n1 | 50 µM | –
